The subject of assay [1] is PAR1 complexed with the antagonist vorapaxar. It counts as binding, human. To be noted: vorapaxar-blocked versus free PAR1. The essentials: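 Human PAR1 (residues Ala36–Tyr397) expressed in Sf9 cells via baculovirus and purified with 100 nM vorapaxar during lysis and solubilisation, then 1 μM through Ni-NTA, M1 and SEC. Reconstituted at 10 μM into DOPC/CHS liposomes, diluted 300-fold, adsorbed on mica. Cys-peptide ligand coupled to PEG-tipped cantilevers. Probed at 0.25 kHz, 30–50 nm amplitude, ~150 pN, ~27 °C. Free-energy landscape fitted from DFS plots.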

Assay [2] concerns platelets. To be noted: at 200 μM peptide; cited from earlier work.
Assay [3] has as its target T1, human PAR1 (Homo sapiens, UniProt P25116).
T1 sequence (P25116 36-397): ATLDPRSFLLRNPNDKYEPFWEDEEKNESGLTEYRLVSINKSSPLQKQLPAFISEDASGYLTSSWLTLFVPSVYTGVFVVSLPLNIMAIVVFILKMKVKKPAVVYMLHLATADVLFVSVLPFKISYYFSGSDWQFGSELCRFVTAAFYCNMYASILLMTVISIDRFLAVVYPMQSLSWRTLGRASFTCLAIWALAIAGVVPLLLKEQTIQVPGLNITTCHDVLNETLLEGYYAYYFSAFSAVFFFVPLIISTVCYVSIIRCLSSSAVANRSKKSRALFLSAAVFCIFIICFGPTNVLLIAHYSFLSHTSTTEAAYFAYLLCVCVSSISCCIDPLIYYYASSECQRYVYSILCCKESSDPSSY
Type of assay: binding. To be noted: PEG spacer carrying PAR1 N terminus with the SFLLRN ligand replaced.

Assay [4] has as its system PAR1. Put plainly: cell-based assays of antagonist dissociation from PAR1.
The target in assay [5] is T2, SFLLRN tethered ligand peptide (TRAP) (Homo sapiens).
T2 chain: SFLLRN
Briefly: FD-based AFM.

The target of assay [6] is T3, SFLLRN tethered ligand peptide (TRAP) (Homo sapiens, vorapaxar-bound PAR1).
T3 chain: SFLLRN
Put plainly: FD-based AFM.

For assay [7], the target named is T4, SALLRN peptide (Homo sapiens).
T4 chain: SALLRN
Briefly: FD-based AFM.

Assay [8] deals with T5, SFLLAN peptide (Homo sapiens).
T5 chain: SFLLAN
Put plainly: FD-based AFM.

Entries after “also recorded” stand apart in the source; their conditions may differ. Ends that are not written are not given here.

For H-SFLLAN [SFLLAN], in assay [1], the “change of binding strength / affinity to PAR1 in the presence of vorapaxar” value is given as “remained nearly unchanged; also recorded: no change in binding affinity”.

On to H-SALLRN [SALLRN], for which, in assay [2], the “response in platelet aggregation assays” value was “no response”.

Regarding FLLNSR, the “specific interaction of the functionalized tip with PAR1 (control)” value in assay [3] is given as “did not interact specifically”.

With `CCOC(=O)NC1CCC2C(C1)CC1C(=O)OC(C)C1C2CCc1ccc(-c2cccc(F)c2)cn1` (centres unmarked) [vorapaxar derivative], in assay [4], the “dissociation rate compared with that of vorapaxar” value is on record as “much faster dissociation rate”.

B1: PAR1 36-397 (protein)
chain: ATLDPRSFLLRNPNDKYEPFWEDEEKNESGLTEYRLVSINKSSPLQKQLPAFISEDASGYLTSSWLTLFVPSVYTGVFVVSLPLNIMAIVVFILKMKVKKPAVVYMLHLATADVLFVSVLPFKISYYFSGSDWQFGSELCRFVTAAFYCNMYASILLMTVISIDRFLAVVYPMQSLSWRTLGRASFTCLAIWALAIAGVVPLLLKEQTIQVPGLNITTCHDVLNETLLEGYYAYYFSAFSAVFFFVPLIISTVCYVSIIRCLSSSAVANRSKKSRALFLSAAVFCIFIICFGPTNVLLIAHYSFLSHTSTTEAAYFAYLLCVCVSSISCCIDPLIYYYASSECQRYVYSILCCKESSDPSSY
By Kd is commonly meant a measure of binding affinity in units of concentration. A high value points to a looser complex. Consider B1, for which the dissociation constant (Kd) in assay [5] was roughly 0.35 µM; in assay [6], roughly 40 µM.

B2: PAR1 36-397 (protein)
chain: ATLDPRSALLRNPNDKYEPFWEDEEKNESGLTEYRLVSINKSSPLQKQLPAFISEDASGYLTSSWLTLFVPSVYTGVFVVSLPLNIMAIVVFILKMKVKKPAVVYMLHLATADVLFVSVLPFKISYYFSGSDWQFGSELCRFVTAAFYCNMYASILLMTVISIDRFLAVVYPMQSLSWRTLGRASFTCLAIWALAIAGVVPLLLKEQTIQVPGLNITTCHDVLNETLLEGYYAYYFSAFSAVFFFVPLIISTVCYVSIIRCLSSSAVANRSKKSRALFLSAAVFCIFIICFGPTNVLLIAHYSFLSHTSTTEAAYFAYLLCVCVSSISCCIDPLIYYYASSECQRYVYSILCCKESSDPSSY
For the molecule B2, the Kd in assay [7] is roughly 3500 µM.

B3: PAR1 36-397 (protein)
chain: ATLDPRSFLLANPNDKYEPFWEDEEKNESGLTEYRLVSINKSSPLQKQLPAFISEDASGYLTSSWLTLFVPSVYTGVFVVSLPLNIMAIVVFILKMKVKKPAVVYMLHLATADVLFVSVLPFKISYYFSGSDWQFGSELCRFVTAAFYCNMYASILLMTVISIDRFLAVVYPMQSLSWRTLGRASFTCLAIWALAIAGVVPLLLKEQTIQVPGLNITTCHDVLNETLLEGYYAYYFSAFSAVFFFVPLIISTVCYVSIIRCLSSSAVANRSKKSRALFLSAAVFCIFIICFGPTNVLLIAHYSFLSHTSTTEAAYFAYLLCVCVSSISCCIDPLIYYYASSECQRYVYSILCCKESSDPSSY
Regarding B3, in assay [8], the Kd was roughly 30 µM.

The record behind these values is article PMC5087271 (Nature methods, 2015).
